Assay results reported in ChEMBL document CHEMBL4261600 (Eur J Med Chem, 2018).
The source made the active and inactive calls.

What was measured:
Homo sapiens = species on record: Homo sapiens; test: Induction of apoptosis in human MEC1 cells assessed as decrease in BCL-2 level up to 3 uM after 2 hrs by immunoblotting analysis; type: functional, cell-based
[1] = Cmax in mouse at 3 mg/kg, iv by LC-MS/MS analysis; type: ADME, organism-based; design: dose 3 mg/kg, route intravenous; conditions: in vivo
Canis familiaris = test: Oral bioavailability in beagle dog at 10 mg/kg by LC-MS/MS analysis; type: ADME, organism-based, Canis lupus familiaris; conditions: in vivo
[2] = biological target: Activin receptor type-1 (Homo sapiens) (UniProt Q04771); test: Binding affinity to wild-type human ACVR1 (C188 to C509 residues) expressed in bacterial expression system assessed as remaining unbound target protein level at 1000 nM by Kinomescan method relative to control
Outline: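 KINOMEscan competitive binding profile at 1 μM inhibitor. Remaining target binding reported as percent of DMSO control.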

[3] = biological target: Calcium/calmodulin-dependent protein kinase type II subunit beta (Homo sapiens) (UniProt Q13554); test: Binding affinity to wild-type human partial length CAMK2B (M1 to Q380 residues) expressed in bacterial expression system assessed as remaining unbound target protein level at 1000 nM by Kinomescan method relative to control
Outline: (§1)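 Profiled in a KINOMEscan binding panel with the inhibitor at a single concentration of 1 μM. Binding to each kinase was read out as percent of control, relative to a DMSO control. Strong binders were defined as those with a percent control value below 1.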

[4] = biological target: Cyclin-dependent kinase 11B (Homo sapiens, UniProt P21127); test: Binding affinity to wild-type human partial length CDK11 (M1 to N360 residues) expressed in bacterial expression system assessed as […] at 1000 nM after 1 hr by Kinomescan method relative to control
[5] = biological target: Ephrin type-B receptor 4 (Homo sapiens) (UniProt P54760); test: Binding affinity to wild-type human partial length EPHB4 (H585 to G892 residues) expressed in bacterial expression system assessed as remaining unbound target protein level at 1000 nM by Kinomescan method relative to control
Outline: (§2)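 KINOMEscan binding panel of 468 kinases/mutants. Inhibitor was tested at a single concentration of 1 μM. Binding is reported as percent of control, defined relative to a DMSO control.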

[6] = biological target: Serine/threonine-protein kinase ICK (Homo sapiens) (UniProt Q9UPZ9); test: Binding affinity to wild-type human partial length ICK (M1 to P314 residues) expressed in mammalian expression system assessed as remaining unbound target protein level at 1000 nM by Kinomescan method relative to control; outline: as §2
[7] = biological target: Inhibitor of nuclear factor kappa-B kinase subunit alpha (Homo sapiens) (UniProt O15111); test: Binding affinity to wild-type human full length IKK-alpha (M1 to E745 residues) expressed in mammalian expression system assessed as remaining unbound target protein level at 1000 nM by Kinomescan method relative to control
Outline: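 Single-point competition binding screen across a panel of 468 kinases and mutants, with the inhibitor at 1 μM. Binding is read out as percent of a DMSO control, and targets below 1 percent control were classed as strong binders.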

[8] = biological target: Tyrosine-protein kinase JAK2 (Homo sapiens) (UniProt O60674); test: Binding affinity to wild-type human partial length JAK2 JH1 catalytic domain (A829 to G1132 residues) expressed in mammalian expression system assessed as remaining unbound target protein level at 1000 nM by Kinomescan method relative to control
[9] = biological target: Serine/threonine-protein kinase MRCK beta (Homo sapiens) (UniProt Q9Y5S2); test: Binding affinity to wild-type human partial length MRCKB (L56 to S417 residues) expressed in bacterial expression system assessed as remaining unbound target protein level at 1000 nM by Kinomescan method relative to control
[10] = biological target: Myosin light chain kinase family member 4 (Homo sapiens) (UniProt Q86YV6); test: Binding affinity to wild-type human partial length MYLK4 (V79 to S380 residues) expressed in bacterial expression system assessed as remaining unbound target protein level at 1000 nM by Kinomescan method relative to control; outline: as §2
[11] = biological target: Mitogen-activated protein kinase 11 (Homo sapiens) (UniProt Q15759); test: Binding affinity to wild-type human full length p38-beta (M1 to Q364 residues) expressed in bacterial expression system assessed as remaining unbound target protein level at 1000 nM by Kinomescan method relative to control; outline: as §1
[12] = biological target: Serine/threonine-protein kinase pim-1 (Homo sapiens) (UniProt P11309); test: Binding affinity to wild-type human partial length PIM1 (A15 to K313 residues) expressed in bacterial expression system assessed as remaining unbound target protein level at 1000 nM by Kinomescan method relative to control
[13] = biological target: Protein-tyrosine kinase 2-beta (Homo sapiens) (UniProt Q14289); test: Binding affinity to wild-type human full length PYK2 (M1 to E967 residues) expressed in bacterial expression system assessed as remaining unbound target protein level at 1000 nM by Kinomescan method relative to control; outline: as §1
[14] = tested on: Proto-oncogene tyrosine-protein kinase receptor Ret (Homo sapiens), P07949 [V804L]; test: Binding affinity to human partial length RET V804L mutant (E713 to D1014 residues) expressed in bacterial expression system assessed as remaining unbound target protein level at 1000 nM by Kinomescan method relative to control
Outline: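 KINOMEscan competition-binding profiling across the panel of 468 kinases and mutants, with inhibitor tested at 1 μM. Binding is expressed as percent of control, with DMSO as the reference control.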

[15] = biological target: STE20-like serine/threonine-protein kinase (Homo sapiens) (UniProt Q9H2G2); test: Binding affinity to wild-type human partial length SLK (S14 to A307 residues) expressed in bacterial expression system assessed as remaining unbound target protein level at 1000 nM by Kinomescan method relative to control
[16] = biological target: Tyrosine-protein kinase Srms (Homo sapiens) (UniProt Q9H3Y6); test: Binding affinity to wild-type human partial length SRMS (L208 to P488 residues) expressed in mammalian expression system assessed as remaining unbound target protein level at 1000 nM by Kinomescan method relative to control
[17] = biological target: Angiopoietin-1 receptor (Homo sapiens) (UniProt Q02763); test: Binding affinity to wild-type human partial length TIE2 (N804 to T1112 residues) expressed in bacterial expression system assessed as remaining unbound target protein level at 1000 nM by Kinomescan method relative to control
[18] = biological target: Serine/threonine-protein kinase WNK2 (Homo sapiens) (UniProt Q9Y3S1); test: Binding affinity to wild-type human partial length WNK2 (V47 to D482 residues) expressed in mammalian expression system assessed as remaining unbound target protein level at 1000 nM by Kinomescan method relative to control
[19] = biological target: Serine/threonine-protein kinase WNK3 (Homo sapiens) (UniProt Q9BYP7); test: Binding affinity to wild-type human partial length WNK3 (M1 to D434 residues) expressed in mammalian expression system assessed as remaining unbound target protein level at 1000 nM by Kinomescan method relative to control
CDK8/Cyclin C = CDK8/Cyclin C (Homo sapiens, UniProt P49336); test: Inhibition of recombinant full length His-tagged human CDK8/CyclinC expressed in baculovirus expression system

COCCN[C@H]1CC[C@H](Nc2cc(-c3csc(NCC4(C#N)CCOCC4)n3)c(Cl)cn2)CC1
Activity (Homo sapiens): inactive
Cmax [1]: 573 ng/mL
F (Canis familiaris): 39.15%
Activity [2]: 91%
Activity [3]: 100%
Activity [4]: 100%
Activity [5]: 86%
Activity [6]: 40%
Activity [7]: 89%
Activity [8]: 85%
Activity [9]: 100%
Activity [10]: 94%
Activity [11]: 85%
Activity [12]: 55%
Activity [13]: 90%
Activity [14]: 92%
Activity [15]: 81%
Activity [16]: 89%
Activity [17]: 89%
Activity [18]: 92%
Activity [19]: 97%
IC50 (CDK8/Cyclin C): > 10 µM
